Molecules are shown by their SMILES. Activity calls are given as the source filed them. No cut-off for these calls is given here.

For one series, the system named is Rattus norvegicus. In words: Antihypertensive activity in ip dosed spontaneously hypertensive Wistar kyoto rat assessed as reduction in systolic arterial pressure administered for 6 hrs and measured every 30 mins post treatment by tail-cuff method. In kind it is functional, organism-based. An outline of the steps: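 Male SHRs (8 weeks, 300 ± 25 g; 6 per group), given compound intraperitoneally once daily at 8 am in 0.5% (w/v) sodium carboxymethyl cellulose/DMSO 3/1 (v/v), 2 mL·kg⁻¹. Vehicle-treated SHR and WKY controls. SBP, DBP and heart rate were measured by tail-cuff on awake, restrained rats before dosing, then every 30 min for 6 h. Values are mean ± SD of four independent experiments.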

Series [1] deals with H9c2. In words: Cytoprotective activity against H2O2-induced toxicity in rat H9c2 cells assessed as increase in cell repair at 10 to 80 uM pretreated with compound followed by H2O2 addition and measured after 1 to 8 hrs by giemsa staining based microscopic method. In kind it is functional. An outline of the steps: (§1)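 H9c2 cells were injured with H₂O₂ (400 µM) for 1, 4 or 8 h to give light, medium and heavy damage, in the presence of compound at 10–80 µM. Acetaminophen or ibuprofen served as controls. Viability was measured as mean ± SD of three experiments. SOD and MDA contents were measured as mean ± SD of four experiments. Morphology was assessed by Giemsa staining under light microscopy.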

Series [2] concerns H9c2. In words: Cytoprotective activity against H2O2-induced toxicity in rat H9c2 cells assessed as reduction in cell de-fromation at 10 to 80 uM pretreated with compound followed by H2O2 addition and measured after 1 to 8 hrs by giemsa staining based microscopic method. In kind it is functional. Put shortly: as §1
The nature of series [3]: Toxicity in Wistar kyoto rat assessed as reduction in intestinal mucosal congestion symptoms at 10 mg/kg, ip administered for 14 days by H and E staining based optical microscopic method. Format: organism-based. Particulars: in vivo, 336 h. Put shortly: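 WKY rats, 3 per group, were dosed for 14 days, with the compound at 10 mg/kg per dose and the ibuprofen comparator at 6.1 mg/kg. Rats were anaesthetised with ether and killed by cervical dislocation. Stomach and intestine were sectioned at 5-10 µm, stained with haematoxylin and eosin, and examined by optical microscopy.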

A short description of series [4]: Toxicity in Wistar kyoto rat assessed as increase in heterochromatin in liver tissue at 10 mg/kg, ip administered for 14 days by TEM assay. In kind it is organism-based. Particulars: in vivo, 336 h. An outline of the steps:
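After 14 days of daily intraperitoneal dosing at 10 mg/kg in WKY rats, with vehicle controls, liver and kidney were fixed in 4% glutaraldehyde. Ultrastructure was examined by transmission electron microscopy at 6000-, 10000- and 20000-fold magnification.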

Series [5] in a line: Toxicity in Wistar kyoto rat assessed as necrosis in renal tubular epithelial cells at 10 mg/kg, ip administered for 14 days by H and E staining based assay. Conditions: in vivo, 336 h. Format: organism-based. An outline of the steps: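 WKY rats were dosed intraperitoneally at 10 mg/kg daily for 14 days, using the 10% 1,3-propanediol vehicle, with a vehicle control group. Liver and kidney were collected and fixed immediately in 4% glutaraldehyde. Sections were stained with haematoxylin and eosin and scored for structural change under light microscopy.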

The nature of series [6]: Toxicity in Wistar kyoto rat assessed as abnormal nuclear morphology in liver tissue at 10 mg/kg, ip administered for 14 days by TEM assay. Format: organism-based. Particulars: in vivo, 336 h. Put shortly:
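WKY rats were given 10 mg·kg⁻¹ intraperitoneally daily for 14 days, with vehicle-treated controls. Liver and kidney were collected and fixed in 4% glutaraldehyde. Tissue was examined after HE staining by light microscopy and by transmission electron microscopy at 6000, 10000 and 20000-fold.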

Regarding `CC(=O)Nc1ccc(OC(=O)CCCCC2CCSS2)cc1` (configuration not stated), in the series on Rattus norvegicus, the Activity entry was “Dose-dependent effect”. Also, the outcome with H9c2 [1] and in the series with H9c2 [2] was Active.
For `CC(C)Cc1ccc(C(C)C(=O)Oc2ccc(C(N)=S)cc2)cc1` (configuration not stated), the Activity result in series [3] is given as “Non-Toxic”; in series [4] it was “Toxic”; in series [5] it was “Toxic”; in series [6], “Toxic”.

The values are drawn from ChEMBL document CHEMBL4334422, “Toxicities and beneficial protection of H2S donors based on nonsteroidal anti-inflammatory drugs” (Medchemcomm, 2019).
